Activity calls are given as the source filed them. The rule behind the calls is not given here.

For 24 molecules, Activity and fold change (FC) results are on record in ChEMBL document CHEMBL3576833, “Design and Synthesis of Acetylenyl Benzamide Derivatives as Novel Glucokinase Activators for the Treatment of T2DM” (ACS Med Chem Lett, 2015).

The subject of assay [1] is Mus musculus. The experiment in a line: Antidiabetic activity in C57BL/6J mouse assessed as reduction of blood glucose level at 10 mg/kg, po after 60 mins by fasted glucose tolerance test. The format is functional, organism-based. The method, boiled down: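 Fasted glucose tolerance test in C57BL/6J mice. Animals were fasted and dosed orally, with no glucose challenge. Blood glucose was measured at 60 min.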

For assay [2], the target named is T1, Hexokinase-4 (Homo sapiens) (UniProt P35557).
T1 sequence (whole entry): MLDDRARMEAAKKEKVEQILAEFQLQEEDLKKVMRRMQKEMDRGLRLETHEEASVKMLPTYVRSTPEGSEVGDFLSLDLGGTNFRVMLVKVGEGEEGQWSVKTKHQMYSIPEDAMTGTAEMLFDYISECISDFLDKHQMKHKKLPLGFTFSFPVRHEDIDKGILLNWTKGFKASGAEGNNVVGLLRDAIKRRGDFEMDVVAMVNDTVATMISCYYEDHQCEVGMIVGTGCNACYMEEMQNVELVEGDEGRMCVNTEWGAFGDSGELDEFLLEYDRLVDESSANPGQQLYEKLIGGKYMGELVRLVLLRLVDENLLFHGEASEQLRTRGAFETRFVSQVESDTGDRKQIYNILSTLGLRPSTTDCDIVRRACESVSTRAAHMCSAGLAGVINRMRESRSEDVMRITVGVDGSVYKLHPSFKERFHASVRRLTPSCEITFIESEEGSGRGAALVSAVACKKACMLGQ
The experiment in a line: Activation of recombinant human pancreatic glucokinase using 10 mM glucose as substrate assessed as enzyme half maximal saturation concentration at 1 uM by G6PDH coupled assay.

Assay [3] has as its target T2, Hexokinase-4 (Rattus norvegicus) (UniProt P17712).
T2 sequence (whole entry): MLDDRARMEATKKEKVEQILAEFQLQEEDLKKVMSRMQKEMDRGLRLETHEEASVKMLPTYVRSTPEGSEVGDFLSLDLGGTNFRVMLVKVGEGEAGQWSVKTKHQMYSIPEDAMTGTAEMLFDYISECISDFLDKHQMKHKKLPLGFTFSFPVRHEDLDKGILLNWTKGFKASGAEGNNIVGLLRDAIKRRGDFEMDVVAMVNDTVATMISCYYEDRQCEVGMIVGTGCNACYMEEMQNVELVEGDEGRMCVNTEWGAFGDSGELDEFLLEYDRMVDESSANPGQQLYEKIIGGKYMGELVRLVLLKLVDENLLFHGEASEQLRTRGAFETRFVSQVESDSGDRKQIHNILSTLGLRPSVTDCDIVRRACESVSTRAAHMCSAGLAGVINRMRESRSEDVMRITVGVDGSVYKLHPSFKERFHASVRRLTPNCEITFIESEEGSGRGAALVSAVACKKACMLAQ
The experiment in a line: Activation of glucokinase in rat primary hepatocytes assessed as increase in 5.6 mM 2-deoxy-D-[3H]-glucose uptake after 4 hrs by scintillation counting analysis relative to control. The assay is classed as cell-based. Conditions: Hepatocyte. In short, it runs like this: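 Rat primary hepatocytes; uptake measured under glucose stimulation, with glucose raised from 0 mM to 5.6 mM; activity expressed as fold increase in glucose uptake.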

The test system of assay [4] is Mus musculus. The experiment in a line: Antidiabetic activity in po dosed C57BL/6J mouse assessed as blood glucose lowering effect administered 30 mins prior to glucose challenge measured over 180 mins by OGTT. The assay is classed as functional, organism-based. The method, boiled down:
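Oral glucose tolerance test in C57BL/6J mice with oral dosing. Blood glucose was followed after the glucose challenge, and the result was expressed as the % reduction in blood glucose AUC.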

Assay [5] concerns the target T2, Hexokinase-4 (Rattus norvegicus). Put plainly: Activation of glucokinase in 0 to 5.6 mM glucose-stimulated Sprague-Dawley rat pancreatic islets assessed as increase in insulin secretion after 1 hr by ELISA relative to control.
Assay [6] addresses T3, Hexokinase-1 (Homo sapiens) (UniProt P19367).
T3 sequence (whole entry): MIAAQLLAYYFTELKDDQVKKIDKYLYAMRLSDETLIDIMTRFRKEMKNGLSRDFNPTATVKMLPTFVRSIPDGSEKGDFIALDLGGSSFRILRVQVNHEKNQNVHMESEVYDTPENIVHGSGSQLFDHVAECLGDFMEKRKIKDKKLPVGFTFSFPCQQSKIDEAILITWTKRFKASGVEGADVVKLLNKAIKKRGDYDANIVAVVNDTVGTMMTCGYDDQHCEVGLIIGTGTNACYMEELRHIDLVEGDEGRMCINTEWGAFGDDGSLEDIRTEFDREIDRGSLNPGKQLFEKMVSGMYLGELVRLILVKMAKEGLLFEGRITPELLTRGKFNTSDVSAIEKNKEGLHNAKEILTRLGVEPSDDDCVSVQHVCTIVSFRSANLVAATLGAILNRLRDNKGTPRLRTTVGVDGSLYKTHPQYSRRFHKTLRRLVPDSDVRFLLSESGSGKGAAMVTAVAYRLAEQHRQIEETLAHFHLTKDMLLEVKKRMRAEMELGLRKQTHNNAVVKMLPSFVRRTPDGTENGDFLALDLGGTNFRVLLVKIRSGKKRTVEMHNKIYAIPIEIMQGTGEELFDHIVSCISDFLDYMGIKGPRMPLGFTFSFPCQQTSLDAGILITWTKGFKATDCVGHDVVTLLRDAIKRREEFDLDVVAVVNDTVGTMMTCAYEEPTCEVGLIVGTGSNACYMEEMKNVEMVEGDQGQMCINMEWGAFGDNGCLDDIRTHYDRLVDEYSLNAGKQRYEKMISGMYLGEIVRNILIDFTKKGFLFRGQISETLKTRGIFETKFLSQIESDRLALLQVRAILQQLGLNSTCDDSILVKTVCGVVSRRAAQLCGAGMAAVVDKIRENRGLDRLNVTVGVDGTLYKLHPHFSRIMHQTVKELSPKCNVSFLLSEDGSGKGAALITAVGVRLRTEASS
Put plainly: Effect on hexokinase-1 (unknown origin).

For assay [7], the target named is T4, Hexokinase-2 (Homo sapiens) (UniProt P52789).
T4 sequence (whole entry): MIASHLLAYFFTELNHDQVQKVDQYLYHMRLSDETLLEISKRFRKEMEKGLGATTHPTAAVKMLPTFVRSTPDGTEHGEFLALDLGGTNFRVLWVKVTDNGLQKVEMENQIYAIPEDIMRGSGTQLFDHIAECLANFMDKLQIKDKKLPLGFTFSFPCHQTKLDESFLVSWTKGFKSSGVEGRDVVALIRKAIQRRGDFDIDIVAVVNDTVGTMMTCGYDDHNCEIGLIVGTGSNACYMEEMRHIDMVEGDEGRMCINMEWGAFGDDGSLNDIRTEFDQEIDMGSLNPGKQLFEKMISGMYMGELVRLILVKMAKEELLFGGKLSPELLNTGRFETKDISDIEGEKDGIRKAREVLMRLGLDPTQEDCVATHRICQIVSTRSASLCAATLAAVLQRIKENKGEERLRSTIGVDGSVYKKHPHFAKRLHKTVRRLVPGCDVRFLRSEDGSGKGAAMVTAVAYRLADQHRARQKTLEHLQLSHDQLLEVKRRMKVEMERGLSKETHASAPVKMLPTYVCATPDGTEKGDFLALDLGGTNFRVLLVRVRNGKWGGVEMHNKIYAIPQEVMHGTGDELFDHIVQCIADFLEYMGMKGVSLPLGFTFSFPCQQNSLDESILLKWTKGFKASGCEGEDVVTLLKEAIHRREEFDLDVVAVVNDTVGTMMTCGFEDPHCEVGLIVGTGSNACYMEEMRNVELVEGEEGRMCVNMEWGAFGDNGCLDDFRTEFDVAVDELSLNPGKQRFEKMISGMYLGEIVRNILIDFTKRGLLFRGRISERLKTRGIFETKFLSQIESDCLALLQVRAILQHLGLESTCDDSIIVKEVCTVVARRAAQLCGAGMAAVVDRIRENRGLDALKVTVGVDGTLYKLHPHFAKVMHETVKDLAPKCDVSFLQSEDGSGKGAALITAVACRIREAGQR
Put plainly: Effect on hexokinase-2 (unknown origin).

As to `COC[C@H](C)Oc1cc(Oc2cnc(C(=O)N3CCC3)cn2)cc(C(=O)Nc2cnc(C)cn2)c1`, the result in assay [1] was Active.

Consider `COC[C@H](C)Oc1cc(C#Cc2cccc(OCCN3CCOCC3)c2)cc(C(=O)Nc2ccn(C)n2)c1`, for which the Activity in assay [2] was determined as 0.35 mM. Further, the fold change (FC) in assay [3] came to 1.89.

Take `COCCNc1cccc(C#Cc2cc(O[C@@H](C)COC)cc(C(=O)Nc3ccn(C)n3)c2)c1`: in assay [2], the Activity worked out at 1.23 mM. The fold change (FC) in assay [3] worked out at 2.18.

`COC[C@H](C)Oc1cc(C#Cc2cccc(NCCN3CCCC3)c2)cc(C(=O)Nc2ccn(C)n2)c1`: in assay [2], the Activity is 0.51 mM. The fold change (FC) in assay [3] turned out to be 2.83.

Consider `COC[C@H](C)Oc1cc(C#Cc2cccc(N)c2)cc(C(=O)Nc2ccn(C)n2)c1`, for which the Activity result was “Dose-dependent effect” in assay [4] and 0.84 mM in assay [2]. Further, the fold change (FC) in assay [3] is 2.16; in assay [5], 2.13. Besides, the outcome in assay [6] and in assay [7] was inactive.

Turning to `CCN(CC)c1cccc(C#Cc2cc(O[C@@H](C)COC)cc(C(=O)Nc3ccn(C)n3)c2)c1`, the Activity in assay [2] came out at 2.01 mM. The fold change (FC) in assay [3] was determined as 1.91.

Regarding `COC[C@H](C)Oc1cc(C#Cc2cccc(N(C)C)c2)cc(C(=O)Nc2ccn(C)n2)c1`, the Activity in assay [2] worked out at 0.76 mM. For the same molecule, the fold change (FC) in assay [3] is 2.43.

Turning to `COC[C@H](C)Oc1cc(C#Cc2cccc(OC(C)C)c2)cc(C(=O)Nc2ccn(C)n2)c1`, the Activity in assay [2] was 1.84 mM. In addition, in assay [3], the fold change (FC) was 2.03.

As for `COC[C@H](C)Oc1cc(C#Cc2cccc(O)c2)cc(C(=O)Nc2ccn(C)n2)c1`, the Activity in assay [2] amounted to 1.37 mM. In addition, the fold change (FC) in assay [3] came to 1.57.

With `COC[C@H](C)Oc1cc(C#Cc2ccc3c(c2)OCO3)cc(C(=O)Nc2ccn(C)n2)c1`, in assay [2], the Activity stood at 2.13 mM. For the same molecule, the fold change (FC) in assay [3] worked out at 2.64.

Turning to `COC[C@H](C)Oc1cc(C#Cc2ccccc2OC)cc(C(=O)Nc2ccn(C)n2)c1`, the Activity in assay [2] was determined as 0.73 mM. Further, the fold change (FC) in assay [3] turned out to be 2.64.

Regarding `COC[C@H](C)Oc1cc(C#Cc2ccc3[nH]ccc3c2)cc(C(=O)Nc2ccn(C)n2)c1`, the Activity in assay [2] was found to be 0.46 mM. Further, in assay [3], the fold change (FC) turned out to be 1.99.

For the molecule `COC[C@H](C)Oc1cc(C#CCN(C)C)cc(C(=O)Nc2ccn(C)n2)c1`, the Activity in assay [2] came out at 5.51 mM. The fold change (FC) in assay [3] was determined as 1.31.

Turning to `COC[C@H](C)Oc1cc(C#CCNc2ncccn2)cc(C(=O)Nc2ccn(C)n2)c1`, the Activity in assay [2] came out at 3.88 mM. In addition, the fold change (FC) in assay [3] is 2.37.

For `COC[C@H](C)Oc1cc(C#Cc2cccc(OCC#N)c2)cc(C(=O)Nc2ccn(C)n2)c1`, the Activity in assay [2] came out at 0.95 mM. For the same molecule, the fold change (FC) in assay [3] was determined as 1.75.

On to `COC[C@H](C)Oc1cc(C#Cc2cccc(NCCN3CCOCC3)c2)cc(C(=O)Nc2ccn(C)n2)c1`, for which the Activity in assay [2] is 0.55 mM. Further, the fold change (FC) in assay [3] turned out to be 2.62.

For `COC[C@H](C)Oc1cc(C#Cc2cccc(OCCN3CCCCC3)c2)cc(C(=O)Nc2ccn(C)n2)c1`, in assay [2], the Activity stood at 2.25 mM. For the same molecule, in assay [3], the fold change (FC) is 2.36.

Take `COC[C@H](C)Oc1cc(C#Cc2cccc(OCCN3CCCC3)c2)cc(C(=O)Nc2ccn(C)n2)c1`: the Activity in assay [2] was 0.73 mM. Further, in assay [3], the fold change (FC) was found to be 2.43.

Regarding `COC[C@H](C)Oc1cc(C#Cc2cccc(NCCn3ccnc3C)c2)cc(C(=O)Nc2ccn(C)n2)c1`, in assay [2], the Activity was found to be 0.9 mM. Besides, the fold change (FC) in assay [3] was found to be 2.36.

Turning to `COC[C@H](C)Oc1cc(C#Cc2cccc(NCCN3CCCCC3)c2)cc(C(=O)Nc2ccn(C)n2)c1`, the Activity in assay [2] is 0.61 mM. Also, in assay [3], the fold change (FC) is 2.79.

`COC[C@H](C)Oc1cc(C#Cc2cccc(NCCN(C)C)c2)cc(C(=O)Nc2ccn(C)n2)c1`: in assay [2], the Activity was 0.17 mM. Moreover, in assay [3], the fold change (FC) came out at 2.03.

As for `COC[C@H](C)Oc1cc(C#Cc2ccc(N)cc2)cc(C(=O)Nc2ccn(C)n2)c1`, in assay [2], the Activity was 0.73 mM. Besides, in assay [3], the fold change (FC) is 2.05.

Regarding `COCC#Cc1cc(O[C@@H](C)COC)cc(C(=O)Nc2ccn(C)n2)c1`, the Activity in assay [2] worked out at 4.04 mM. Further, the fold change (FC) in assay [3] came out at 1.71.

In the case of `COC[C@H](C)Oc1cc(C#CCOC2CCCCO2)cc(C(=O)Nc2ccn(C)n2)c1` (stereo partly specified), the Activity in assay [2] turned out to be 0.55 mM. Besides, the fold change (FC) in assay [3] worked out at 2.5.
